In the library only some 1.3% were active in any assay of this set; here they are far more common.
CSN deneddyl inh: inhibitors of CSN-mediated cullin deneddylation, primary screen, biochemical, fluorescence polarization, uHTS | COP9 signalosome complex subunit 5 (Homo sapiens), Q92905 | Purified CSN, SCF-Nedd8-OG deneddylation | inhibition, % at 12.5 µM | actives 0.38% (n = 360,000) | AID 651999, 2013;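 active = pattern-corrected inhibition above about 35%, with an unprinted fluorescence ratio check between 0.5 and 1.5, limit read from the data, passing the limit was not always enough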
Target sequence (Q92905 whole entry, looked up, one chain of several): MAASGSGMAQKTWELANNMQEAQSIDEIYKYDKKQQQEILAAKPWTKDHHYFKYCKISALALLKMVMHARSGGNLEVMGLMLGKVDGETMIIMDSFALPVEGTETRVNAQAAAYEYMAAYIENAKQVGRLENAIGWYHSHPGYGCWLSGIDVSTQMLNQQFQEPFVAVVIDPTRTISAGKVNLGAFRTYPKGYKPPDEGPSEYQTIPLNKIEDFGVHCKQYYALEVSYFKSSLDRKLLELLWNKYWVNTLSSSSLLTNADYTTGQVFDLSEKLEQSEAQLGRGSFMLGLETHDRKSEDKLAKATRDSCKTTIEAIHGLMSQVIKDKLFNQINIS
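Detection – fluorescence polarization · System – HEK293T-derived human Csn5 enzyme · Controls – substrate-only high control, full reaction low control · Timing – 90 min, room temperature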
Xi reactivation: activators of inactive X chromosome reactivation, primary screen, imaging, XiGFP fibroblasts, GFP high-content imaging, set 2; XiGFP mouse fibroblasts, % GFP-positive cells imaging, 3 d; cells co-treated with 5-aza-dC sensitizer; scaled so ellipticine positive control = 100%; activation, % at 7.58 µM; actives 0.055% (n = 360,000); AID 743238, 2013;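 active = mean normalized replicate activation at least 10% and every replicate at or above 10%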
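assay system = SV40-immortalized XiGFP fibroblast cells, line 68-5-11 | buffer or medium = DMEM plus 5-aza-dC sensitizer | doses = single-point pinned compound dosing | times = 3-day compound exposure, then 15 min fixation at room temperature | benchmarks = positive control ellipticine, 6 µM final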
aDG glyco act: activators of alpha-DG glycosylation, primary screen, uHTS, Pro5-aDG cells, AlphaScreen; alpha-DG glycosylation AlphaScreen (IIH6); 0% Pro5, 100% B10-LARGE cell signal; activation, % at 10 µM; actives 0.22% (n = 360,000); AID 624168, 2012;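 active = activation of at least 8% versus controls, or a plate z-score of at least 8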;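 note: Pro5 are CHO cells carrying HIG-tagged alpha-DG that lacks glycosylation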
TPT1 inh: Candida albicans TPT1 enzyme inhibitors, primary screen, biochemical, fluorescence polarization | tRNA 2'-phosphotransferase TPT1 (Candida albicans SC5314) | recombinant caTPT1, FP RNA substrate dephosphorylation | inhibition, % at 5 µM | actives 0.81% (n = 300,000) | AID 1962, 2009;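 active = inhibition above the mean of all tested compounds plus 3 SD, set per screening campaign, cut at about 24% in these data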
HNF4A DNA FP: change in binding of human HNF4A to DNA, primary screen, biochemical, fluorescence polarization, FITC-DNA. Hepatocyte nuclear factor 4-alpha (Homo sapiens), P41235. 1 h. activity change, % at 10 µM. actives 0.3% (n = 360,000). AID 1224865, 2016; in the data active = activity change above about 30%, passing the limit was not always enough
Rpn11 inh: Rpn11 (PSMD14) deubiquitinase inhibitors, primary screen, biochemical, fluorescence polarization, uHTS; 26S proteasome non-ATPase regulatory subunit 14 (Homo sapiens), O00487; human 26S proteasome, Ub4-pepOG fluorescence polarization; 20S core pre-blocked with epoxomicin; inhibition, % at 20 µM; actives 0.59% (n = 360,000);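 active = inhibition at 20 µM, scaled to each plate's controls, above about 33%, limit read from the data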
TPT1 inh confirm: Candida albicans TPT1 inhibitors, confirmation, biochemical, fluorescence polarization, triplicate | recombinant caTPT1, RNase T1 coupled | AID 2149, 2009 | shares compounds with TPT1 inh | actives 74% (n = 2,400) | inhibition, % at 5 µM;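 active = inhibition above the primary screen limit, the mean inhibition of all tested compounds plus 3 SD, cut at about 25% in these data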
RNase T1 counter: RNase T1 inhibitors, counter-screen for TPT1 inhibitor project, biochemical, fluorescence polarization; actives 83% (n = 2,400); inhibition, % at 5 µM; AID 2153, 2009; shares compounds with TPT1 inh; RNase T1 cleavage, 1536-well;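 active = inhibition above the solvent-only control well mean plus 3 SD, limit set per screening run, cut at about 23% in these data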;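 note: inhibitors block cleavage so intact labeled substrate keeps polarization high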
Target sequence (P00651 whole entry, looked up): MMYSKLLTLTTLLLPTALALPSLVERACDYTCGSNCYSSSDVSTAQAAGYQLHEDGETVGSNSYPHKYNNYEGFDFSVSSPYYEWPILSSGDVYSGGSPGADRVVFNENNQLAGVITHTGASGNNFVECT
Rpn11 confirm: Rpn11 (PSMD14) deubiquitinase inhibitors, confirmation, biochemical, fluorescence polarization, single concentration | shares compounds with Rpn11 inh | purified human 26S proteasome, Ub4-pepOG fluorescence polarization; proteasome pretreated with epoxomicin | inhibition, % at 20 µM | actives 29% (n = 1,900) | AID 602318, 2012
MMP-2 counter: MMP-2 enzyme inhibition, confirmation, counter-screen for RPN11 inhibitor project, biochemical, fluorescence, single concentration; shares compounds with Rpn11 inh; recombinant MMP-2, FRET peptide cleavage fluorescence; inhibition, % at 20 µM; actives 4% (n = 1,900);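 note: human MMP-2 activated beforehand with APMA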
Thrombin inh: bovine thrombin protease inhibition, confirmation, counter-screen for Rpn11 inhibitor project, biochemical, fluorescence polarization, single concentration; inhibition, % at 20 µM; actives 13% (n = 1,900); shares compounds with Rpn11 inh; bovine thrombin cleavage of Ub4-pepOG;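 active = mean inhibition at least 40% at 20 µM, or signal 3 deviations below plate average, so some actives read negative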
Numbers stand for hits; – = inactive; · = no result shown; + = active, no number. Cut-off read from the data, not from the text of the source, unless noted: active = inhibition above about 40%; inactive = the rest.

SMILES | CSN deneddyl inh | Xi reactivation | aDG glyco act | TPT1 inh | HNF4A DNA FP | Rpn11 inh | TPT1 inh confirm | RNase T1 counter | Rpn11 confirm | MMP-2 counter | Thrombin inh
C[C@H](CO)N1C[C@H](C)[C@@H](CN(C)Cc2ccncc2)Oc2ncc(C3=CCCCC3)cc2C1=O | · | – | · | · | · | · | · | · | · | · | ·
COC(=O)C1=C(C)N=c2s/c(=C/c3ccoc3)c(=O)n2C1c1ccccc1 (stereo unspecified) | 57.9 | · | – | 58.1 | 45.3 | 107.4 | 61.3 | 72.7 | 47.9 | – | 47.4
COc1ccc(Nc2ccccc2N)cc1 | – | – | – | 36.6 | – | 52.5 | 27.1 | 35.1 | – | – | –
CN1/C(=C/C=C(C#N)C#N)C=Cc2ccccc21 | – | – | – | – | – | · | · | · | · | · | ·
CCC(C)N=Cc1c(Nc2ccccc2)nc2c(C)cccn2c1=O (stereo unspecified) | – | – | – | – | – | – | · | · | · | · | ·
C[C@@H]1CN([C@@H](C)CO)C(=O)c2cc(-c3cccc(F)c3)cnc2O[C@H]1CN(C)C(=O)C1CC1 | · | – | · | · | · | · | · | · | · | · | ·
CC(C)NC(=O)N(C)C[C@H]1Oc2ncc(C#Cc3ccc(F)cc3)cc2C(=O)N([C@H](C)CO)C[C@@H]1C | · | – | · | · | · | · | · | · | · | · | ·
O=C(c1ccccc1)c1coc2c1C(=O)c1ccccc1C2=O | – | – | – | – | – | – | · | · | · | · | ·
O=C(CC(NC(=O)c1ccccc1)c1ccccc1)Nc1cccc2ccccc12 (stereo unspecified) | – | – | – | – | – | – | · | · | · | · | ·
CN(C)S(=O)(=O)c1cccc(-c2nn(-c3ccccc3)cc2/C=C2\SC(=S)NC2=O)c1 | – | – | – | 75 | 59 | 86 | – | 33 | – | – | –
C#CCn1c(=NC(=O)CN2C(=O)CCC2=O)sc2cccc(OC)c21 | – | – | – | – | – | – | · | · | · | · | ·
CN(C)Cc1cn(CC[C@@H]2CC[C@H](NS(=O)(=O)c3ccccc3)[C@@H](CO)O2)nn1 | · | – | · | · | · | · | · | · | · | · | ·
CC(=O)Nc1cccc(C(=O)/C=C/c2ccc(/C=C/C(=O)c3cccc(NC(C)=O)c3)cc2)c1 | · | – | · | – | · | · | · | · | · | · | ·
O=C(CSc1nc2cc(Cl)ccc2s1)c1cc2ccccc2o1 | – | · | – | 78.0 | – | 55.3 | – | 26.8 | 45.4 | – | –
O=C1CC(=O)N(Cc2ccco2)C(=S)N1 | 61.5 | · | – | 111.0 | – | 190.9 | – | 30.9 | 101.8 | 81.8 | +
COc1ccc(C2=NN(c3nc(-c4ccccc4)c(CC(=O)O)s3)C(c3ccco3)C2)cc1 (stereo unspecified) | 42.8 | – | – | 59.7 | – | 68.8 | 36.9 | 49.4 | – | – | –
c1cc(Nc2cccc3nccnc23)c2nccnc2c1 | – | – | – | 25.3 | – | 34.0 | 24.8 | 35.1 | – | – | –
CCCNC(=O)N(C)C[C@H]1Oc2ncc(-c3ccc(OC)cc3)cc2C(=O)N([C@H](C)CO)C[C@@H]1C | · | – | · | · | · | · | · | · | · | · | ·
NC1=C(Cl)C(=O)c2ccc(S(N)(=O)=O)cc2C1=O | – | – | – | · | – | – | · | · | · | · | ·
COc1ccc(CC2=C(O)c3ccccc3C(=O)C2=O)cc1 | – | – | – | – | – | – | · | · | · | · | ·
COc1ccc(Cc2noc(CN(C)CCc3ccccc3)n2)cc1OC | – | – | – | – | – | – | · | · | · | · | ·
COc1cc(/C=C2/C(=O)N(c3cccc(Br)c3)N=C2C)cc(OC)c1O | – | – | – | 70 | – | 78 | 86 | 91 | 80 | – | 60
C[C@@H]1CN([C@@H](C)CO)C(=O)c2cccc(NC(=O)CCCCCC(=O)Nc3ccccc3N)c2O[C@@H]1CN(C)C(=O)Nc1ccccc1 | · | – | · | · | · | · | · | · | · | · | ·
Cc1ccc(C=C2C=C(c3ccccc3)OC2=O)cc1 | – | – | – | · | – | – | · | · | · | · | ·
CCN(CCO)c1ccc(N=Nc2cc(C)[nH]n2)cc1 | – | – | – | 25 | 47 | 70 | 34 | 42 | 42 | – | –
SMILES | CSN deneddyl inh | Xi reactivation | aDG glyco act | TPT1 inh | HNF4A DNA FP | Rpn11 inh | TPT1 inh confirm | RNase T1 counter | Rpn11 confirm | MMP-2 counter | Thrombin inh
N#Cc1c(SCC(=O)Nc2nncs2)sc2c(O)cc(=O)[nH]c12 | – | – | – | 76.2 | – | 52.7 | – | – | – | 52.1 | –
CCCc1cn(CC[C@H]2CC[C@H](NS(=O)(=O)c3ccc(-c4ccccc4)cc3)[C@@H](CO)O2)nn1 | · | – | · | · | · | · | · | · | · | · | ·
C[C@H]1CN([C@@H](C)CO)C(=O)c2cccc(NC(=O)NC3CCCCC3)c2O[C@H]1CN(C)Cc1ccc(C(=O)Nc2ccccc2N)cc1 | · | – | · | · | · | · | · | · | · | · | ·
COc1cc(/C=C/c2nc3ccccc3c(=O)[nH]2)cc(Br)c1O | 38.2 | – | – | 49.8 | – | 108.6 | 79.3 | 78.0 | 42.9 | – | –
COc1cc(SC#N)ccc1N=Cc1c(C)[nH]n(-c2ccc(C)c(C)c2)c1=O | – | – | – | 30 | – | 44 | 62 | 67 | – | – | –
CCCCCCN1C=CC=C/C1=C/C=C(C#N)C#N | – | – | – | 62 | – | 46 | 80 | 89 | – | – | 52
COC(=O)Cc1c(OC)ccn(CCc2c[nH]c3ccccc23)c1=O | – | – | – | – | – | – | · | · | · | · | ·
